# Measured values reported in ChEMBL document CHEMBL1142140, “Activity of ribavirin against Hantaan virus correlates with production of ribavirin-5'-triphosphate, not with inhibition of IMP dehydrogenase” (2007).
# The source made the active and inactive calls. No cut-off for these calls is given here.
# Columns and labels:
# Vero [1] = experiment: Effect on metabolism of 40 ug/ml RBV in Vero E6 cells assessed as RBV-TP concentration at 1 ug/ml after 24 h; format: functional, Chlorocebus sabaeus
# Procedure, shortened: (§1)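 Vero E6 cells were given [3H]RBV for 24 h at 37°C, alone or with added MPA (experiment 1) or guanosine (experiment 2). Perchloric acid extracts were resolved on SAX HPLC, and RBV-MP and RBV-TP were quantified by counting 1-min fractions. Values are the mean ± SD of three measurements, and the experiment was repeated twice.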
# Vero [2] = experiment: Effect on metabolism of 10 ug/ml RBV in Vero E6 cells assessed as RBV-MP concentration at 1 ug/ml after 24 h; format: functional, Chlorocebus sabaeus; procedure, shortened: as §1
# Vero [3] = experiment: Effect on metabolism of 10 ug/ml RBV in Vero E6 cells assessed as RBV-MP concentration at 2 ug/ml after 24 h; format: functional, Chlorocebus sabaeus; procedure, shortened: as §1
# Vero [4] = experiment: Decrease in GTP level in Vero E6 cells at 40 ug/ml after 24 h; format: functional, Chlorocebus sabaeus; design: scale not given: the % may be the effect or the level left
# Vero [5] = experiment: Effect on metabolism of 40 ug/ml RBV in Vero E6 cells assessed as RBV-TP concentration at 5 ug/ml after 24 h; format: functional, Chlorocebus sabaeus; procedure, shortened: as §1
# Vero [6] = experiment: Effect on metabolism of 10 ug/ml RBV in Vero E6 cells assessed as RBV-MP concentration at 5 ug/ml after 24 h; format: functional, Chlorocebus sabaeus; procedure, shortened: as §1
# Vero [7] = experiment: Effect on metabolism of 40 ug/ml RBV in Vero E6 cells assessed as RBV-MP concentration at 1 ug/ml after 24 h; format: functional, Chlorocebus sabaeus; procedure, shortened: as §1
# Vero [8] = experiment: Effect on metabolism of 10 ug/ml RBV in Vero E6 cells assessed as RBV-TP concentration at 2 ug/ml after 24 h; format: functional, Chlorocebus sabaeus; procedure, shortened: as §1
# Vero [9] = experiment: Effect on metabolism of 40 ug/ml RBV in Vero E6 cells assessed as RBV-MP concentration at 2 ug/ml after 24 h; format: functional, Chlorocebus sabaeus; procedure, shortened: as §1
# Vero [10] = experiment: Effect on metabolism of 10 ug/ml RBV in Vero E6 cells assessed as RBV-TP concentration at 1 ug/ml after 24 h; format: functional, Chlorocebus sabaeus; procedure, shortened: as §1
# Vero [11] = experiment: Effect on metabolism of 10 ug/ml RBV in Vero E6 cells assessed as RBV-TP concentration at 5 ug/ml after 24 h; format: functional, Chlorocebus sabaeus; procedure, shortened: as §1
# [12] = Inhibition of viral RNA levels in HTNV76-118-infected Vero E6 cells at 10 ug/ml; format: functional, Hantaan virus; conditions: Orthohantavirus hantanense, 76-118, Vero
# Vero [13] = experiment: Effect on metabolism of 40 ug/ml RBV in Vero E6 cells assessed as RBV-MP concentration at 5 ug/ml after 24 h; format: functional, Chlorocebus sabaeus; procedure, shortened: as §1
# Vero [14] = experiment: Effect on metabolism of 40 ug/ml RBV in Vero E6 cells assessed as RBV-TP concentration at 2 ug/ml after 24 h; format: functional, Chlorocebus sabaeus; procedure, shortened: as §1
# Vero [15] = experiment: Decrease in GTP level in Vero E6 cells at 2.5 ug/ml; format: functional, Chlorocebus sabaeus; design: scale not given: the % may be the effect or the level left
# Procedure, shortened: (§2)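 Confluent 3-day-old Vero E6 cells incubated at 37°C with drug: 10 μg/ml RBV or 2.5 μg/ml MPA over a 0–72 h time course; RBV for 4 h; 10 μg/ml guanosine for 24 h. Ice-cold 0.5 M perchloric acid extracts neutralized with KOH, then SAX HPLC with an NH4H2PO4 gradient from pH 2.8 to 3.7. GTP and ATP read at 260 nm; mean of three measurements.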
# Vero [16] = experiment: Effect on metabolism of 10 ug/ml RBV in Vero E6 cells assessed as RBV-TP concentration at 10 ug/ml after 24 h; format: functional, Chlorocebus sabaeus; procedure, shortened: as §1
# Vero [17] = experiment: Inhibition of 40 ug/ml RBV-induced depression in intracellular GTP level in Vero E6 cells at 35 uM after 24 h; format: functional, cell-based; conditions: Chlorocebus sabaeus
# Procedure, shortened: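 Vero E6 cells were treated for 24 h with 40 μg/ml RBV, with or without 10 μg/ml guanosine. Acid-soluble (perchloric acid) extracts were run on SAX HPLC, and GTP and ATP were quantified by UV at 260 nm. Values are the mean of three measurements.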
# Vero [18] = experiment: Inhibition of 1 ug/ml RBV-induced depression in intracellular GTP level in Vero E6 cells at 35 uM after 24 h; format: functional, cell-based; conditions: Chlorocebus sabaeus
# Vero [19] = experiment: Effect on metabolism of 40 ug/ml RBV in Vero E6 cells assessed as RBV-TP concentration at 10 ug/ml after 24 h; format: functional, Chlorocebus sabaeus; procedure, shortened: as §1
# Vero [20] = experiment: Effect on metabolism of 10 ug/ml RBV in Vero E6 cells assessed as RBV-MP concentration at 10 ug/ml after 24 h; format: functional, Chlorocebus sabaeus; procedure, shortened: as §1
# Vero [21] = experiment: Effect on metabolism of 40 ug/ml RBV in Vero E6 cells assessed as RBV-MP concentration at 10 ug/ml after 24 h; format: functional, Chlorocebus sabaeus; procedure, shortened: as §1
# Vero [22] = experiment: Inhibition of MPA effect on viral RNA in HTNV 76-118-infected Vero E6 cells at 35 uM; format: functional, cell-based; conditions: Hantaan virus
# Vero [23] = experiment: Increase in GTP level in Vero E6 cells at 35 uM after 24 hr relative to control; format: functional, Chlorocebus sabaeus; procedure, shortened: as §2
# Vero [24] = experiment: Decrease in GTP level in Vero E6 cells at 40 ug/ml after 4 h; format: functional, cell-based; conditions: Chlorocebus sabaeus; procedure, shortened: as §2
# [25] = Inhibition of viral RNA levels in HTNV76-118-infected Vero E6 cells at 0.5 ug/ml; format: functional, Hantaan virus; conditions: Orthohantavirus hantanense, 76-118, Vero
# [26] = Inhibition of viral RNA levels in HTNV 76-118-infected Vero E6 cells at 40 ug/ml after 3 days; format: functional, Hantaan virus; conditions: Orthohantavirus hantanense, 76-118, Vero, 72 h
# Vero [27] = experiment: RBV metabolism in Vero E6 cells assessed as RBV-MP concentration at 10 ug/ml after 24 h; format: functional, Chlorocebus sabaeus; procedure, shortened: as §1
# Vero [28] = experiment: RBV metabolism in Vero E6 cells assessed as RBV-MP concentration at 40 ug/ml after 24 h; format: functional, Chlorocebus sabaeus; procedure, shortened: as §1
# Vero [29] = experiment: RBV metabolism in Vero E6 cells assessed as RBV-TP concentration at 10 ug/ml after 24 h; format: functional, Chlorocebus sabaeus; procedure, shortened: as §1
# Vero [30] = experiment: RBV metabolism in Vero E6 cells assessed as RBV-TP concentration at 40 ug/ml after 24 h; format: functional, Chlorocebus sabaeus; procedure, shortened: as §1
# Vero [31] = experiment: Decrease in GTP level in Vero E6 cells at 10 ug/ml; format: functional, Chlorocebus sabaeus; design: scale not given: the % may be the effect or the level left; procedure, shortened: as §2
compound,measurement,setting,value
COc1c(C)c2c(c(O)c1C/C=C(\C)CCC(=O)O)C(=O)OC2 [MYCOPHENOLIC ACID],Activity,Vero [1],26 pmol
same,Activity,Vero [2],1.3 pmol
same,Activity,Vero [3],1.3 pmol
same,Activity,Vero [4],80%
same,Activity,Vero [5],26 pmol
same,Activity,Vero [6],1.2 pmol
same,Activity,Vero [7],4.2 pmol
same,Activity,Vero [8],6.8 pmol
same,Activity,Vero [9],3.8 pmol
same,Activity,Vero [10],7.8 pmol
same,Activity,Vero [11],7 pmol
same,inhibition at 10 µg/mL,[12],-70%
same,Activity,Vero [13],3.9 pmol
same,Activity,Vero [14],27 pmol
same,Activity,Vero [15],90%
Nc1nc2c(ncn2[C@@H]2O[C@H](CO)[C@@H](O)[C@H]2O)c(=O)[nH]1 [GUANOSINE],Activity,Vero [16],14 pmol
same,Activity,Vero [17],Active
same,Activity,Vero [18],Active
same,Activity,Vero [19],65 pmol
same,Activity,Vero [20],1.9 pmol
same,Activity,Vero [21],8.6 pmol
same,Activity,Vero [22],Active
same,Activity,Vero [23],145%
NC(=O)c1ncn([C@@H]2O[C@H](CO)[C@@H](O)[C@H]2O)n1 [RIBAVIRIN],Activity,Vero [4],50%
same,Activity,Vero [24],Active
same,inhibition at 0.5 µg/mL,[25],-80%
same,inhibition at 40 µg/mL,[26],99.9%
same,Activity,Vero [27],1.1 pmol
same,Activity,Vero [28],3.2 pmol
same,Activity,Vero [29],6.5 pmol
same,Activity,Vero [30],22 pmol
same,Activity,Vero [31],40%
